Entries after “also recorded” stand apart in the source; their conditions may differ.
Legend:
[1] = biological target: T1, MMP-14/MT1-MMP (ectodomain, soluble MT1-MMP) (Homo sapiens, UniProt P50281); test: Hydrolysis of fluorogenic; assay type: biochemical
Method in brief: (§1)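 Soluble ectodomain was activated with 0.1 equiv trypsin-3 for 1 h at 37 °C, quenched with AEBSF and diluted in TSB*Zn. The Mca/Dnp substrate was equilibrated in TSB at 4 °C for 24 h and quantified at 363 nm. Twelve 1:1 dilutions were made from a 100 µM stock, and enzyme was added from a 100 nM 20× stock. Fluorescence was read every 8 s for 600 s at 30 °C, with a final read at 24 h. The 25 µM sample was analysed by HPLC for % cleavage; triplicate.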

[2] = biological target: T2, MMP-8 (Homo sapiens, UniProt P22894); test: Hydrolysis of fluorogenic; assay type: biochemical; conditions: 30 °C; for hydrolysis of fluorogenic peptomer by MMP-8: FRET kinetic assay, TSB*Zn buffer
Method in brief: as §1, with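 “Enzymes were activated” for “Soluble ectodomain was activated”, “with” for “with 0.1 equiv trypsin-3 for”, “1 mM […]” for “1 h”, “37 °C for 60 min” for “37 °C, quenched with AEBSF”, “363 nm (εDnp 15900 M−1 cm−1).” for “363 nm.”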

[3] = biological target: T3, MMP-13 (Homo sapiens, UniProt P45452); test: Hydrolysis of fluorogenic; assay type: biochemical
Method in brief: as §1, with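 “Enzymes were activated” for “Soluble ectodomain was activated”, “with” for “with 0.1 equiv trypsin-3 for”, “1 mM […]” for “1 h”, “37 °C for 60 min” for “37 °C, quenched with AEBSF”, “363 nm (εDnp 15900 M−1 cm−1).” for “363 nm.”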

[4] = biological target: T4, MMP-1 (Homo sapiens, UniProt P03956); test: Hydrolysis of fluorogenic; assay type: biochemical; conditions: 30 °C; for hydrolysis of fluorogenic peptomer by MMP-1: FRET kinetic assay, TSB*Zn buffer
T4 sequence (P03956 100-469): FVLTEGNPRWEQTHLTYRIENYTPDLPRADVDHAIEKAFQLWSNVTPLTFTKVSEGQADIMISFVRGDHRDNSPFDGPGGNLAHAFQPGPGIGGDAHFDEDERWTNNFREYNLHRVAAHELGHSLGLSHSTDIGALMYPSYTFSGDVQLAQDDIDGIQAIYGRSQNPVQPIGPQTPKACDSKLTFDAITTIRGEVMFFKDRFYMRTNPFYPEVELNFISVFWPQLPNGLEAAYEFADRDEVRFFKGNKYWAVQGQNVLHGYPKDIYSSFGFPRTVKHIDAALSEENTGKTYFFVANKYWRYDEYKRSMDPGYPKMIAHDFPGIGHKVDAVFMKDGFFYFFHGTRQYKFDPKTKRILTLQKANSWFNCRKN
Method in brief: as §1, with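 “Enzymes were activated” for “Soluble ectodomain was activated”, “with” for “with 0.1 equiv trypsin-3 for”, “1 mM […]” for “1 h”, “37 °C for 60 min” for “37 °C, quenched with AEBSF”, “363 nm (εDnp 15900 M−1 cm−1).” for “363 nm.”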

[5] = biological target: T1, MMP-14/MT1-MMP (ectodomain, soluble MT1-MMP); test: HPLC-monitored hydrolysis of peptomeric THPs by MT1-MMP; assay type: biochemical; conditions: room temperature, 24 h; MALDI-TOF MS / HPLC of products
Method in brief: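 Soluble ectodomain was activated with 0.1 equiv trypsin-3 for 1 h at 37 °C. Trypsin was quenched with 100 equiv AEBSF for 15 min at room temperature, then the enzyme was diluted in cold TSB*Zn (pH 7.5). Substrates were pre-equilibrated in TSB at 4 °C for 24 h. Reactions used 20 nM enzyme at 1:1000 enzyme:substrate for 24 h at room temperature (some also at 37 °C). Reactions were quenched with 50 mM EDTA; triplicate RP-HPLC integration at 220 nm, MALDI-TOF for products.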

[6] = biological target: T2, MMP-8; test: HPLC-monitored hydrolysis of peptomeric THPs by MMP-8; assay type: biochemical; conditions: room temperature, 24 h; MALDI-TOF MS / HPLC of products
Method in brief: (§2)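 Full-length human enzymes were activated with 1 mM […] for 60 min at 37 °C, then diluted to 100 nM in ice-cold TSB*Zn (Tris, NaCl, CaCl2, ZnCl2, Brij-35, pH 7.5). Substrates were pre-equilibrated in TSB at 4 °C for 24 h. Reactions used 20 nM enzyme at 1:1000 enzyme:substrate for 24 h at room temperature (some also at 37 °C). Reactions were quenched with 50 mM EDTA; triplicate RP-HPLC peak integration at 220 nm, with MALDI-TOF identifying products.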

[7] = biological target: T3, MMP-13; test: HPLC-monitored hydrolysis of peptomeric THPs by MMP-13; assay type: biochemical; conditions: 24 h; for cleavage site, MMP-13: room temperature, MALDI-TOF MS / HPLC of products
Method in brief: as §2

[8] = biological target: T4, MMP-1; test: HPLC-monitored hydrolysis of peptomeric THPs by MMP-1; assay type: biochemical; conditions: room temperature, 24 h; MALDI-TOF MS / HPLC of products
Method in brief: as §2

[9] = CD thermal transition; assay type: physicochemical; conditions: decrease relative to α1(I)772–786 THP
[10] = biological target: MMP-3 (Homo sapiens, UniProt P08254); test: Hydrolysis of Ac-pfTHP-1 by noncollagenolytic MMP-3; assay type: biochemical; conditions: data not shown
[11] = biological target: T2, MMP-8; test: Inhibition of MMP-8 by non-cleaved peptomers; assay type: biochemical; conditions: MS-1 up to 200 µM; concentration for MS-2 not given; data not shown
[12] = biological target: T4, MMP-1; test: Inhibition of MMP-1 by non-cleaved peptomers; assay type: biochemical; conditions: MS-1 up to 200 µM; concentration for MS-2 not given; data not shown
[13] = biological target: MMP-14/MT1-MMP (Homo sapiens, UniProt P50281); test: Inhibition of MT1-MMP by non-cleaved peptomers; assay type: biochemical; conditions: MS-1 up to 200 µM; concentration for MS-2 not given; data not shown
[14] = biological target: T3, MMP-13; test: Inhibition of MMP-13 by non-cleaved peptomers; assay type: biochemical; conditions: MS-1 up to 200 µM; concentration for MS-2 not given; data not shown
[15] = RP-HPLC, 25 µM peptomer, 30 °C, 24 h, data not shown
[16] = RP-HPLC, 25 µM peptomer, 24 h, data not shown

T2 sequence (P22894 101-467): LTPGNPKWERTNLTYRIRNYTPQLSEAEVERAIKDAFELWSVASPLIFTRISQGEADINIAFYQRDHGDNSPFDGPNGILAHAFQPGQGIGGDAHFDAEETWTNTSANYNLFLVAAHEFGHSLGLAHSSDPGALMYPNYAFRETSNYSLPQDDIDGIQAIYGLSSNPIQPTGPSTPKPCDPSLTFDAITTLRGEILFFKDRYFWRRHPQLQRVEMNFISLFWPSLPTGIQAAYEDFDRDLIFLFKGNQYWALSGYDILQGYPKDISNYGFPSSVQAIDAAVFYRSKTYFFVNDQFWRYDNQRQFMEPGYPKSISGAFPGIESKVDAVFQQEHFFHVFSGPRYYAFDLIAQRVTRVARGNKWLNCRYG
Sequence of MMP-3 (P08254 100-477, species assumed): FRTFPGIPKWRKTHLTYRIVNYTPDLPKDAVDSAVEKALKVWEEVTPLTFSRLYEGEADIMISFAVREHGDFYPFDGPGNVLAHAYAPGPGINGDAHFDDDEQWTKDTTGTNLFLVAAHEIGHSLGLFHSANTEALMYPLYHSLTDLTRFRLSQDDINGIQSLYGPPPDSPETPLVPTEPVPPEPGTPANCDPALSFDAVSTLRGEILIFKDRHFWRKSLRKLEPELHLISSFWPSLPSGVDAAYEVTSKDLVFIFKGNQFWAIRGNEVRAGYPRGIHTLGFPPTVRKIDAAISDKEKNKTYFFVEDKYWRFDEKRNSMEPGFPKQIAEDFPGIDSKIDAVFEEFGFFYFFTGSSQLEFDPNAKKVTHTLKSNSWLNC

cleavage site, MT1-MMP [5] | cleavage site, MMP-8 [6] | cleavage site, MMP-13 [7] | cleavage site, MMP-1 [8] | Tm lower than that of parent THP by [9] | Substance | also measured
– | – | – | – | – | (GPO)4GP-Lys(Mca)-G-Sar-AGQRGV-Lys(Dnp)-G- NLeu-O(GPO)4-NH2 [pfTHP-1] | cleavage sites of fluorogenic peptomer, MT1-MMP [1]: Gly781–Val782 and Arg780–Gly781 bonds; hydrolysis of fluorogenic peptomer by MMP-8 [2]: unable to hydrolyze; cleavage site of fluorogenic peptomer, MMP-13 [3]: between Gly778 and Gln779; hydrolysis of fluorogenic peptomer by MMP-1 [4]: unable to hydrolyze
between Sar775 and Ile776 | between Sar775 and Ile776 | between Sar775 and Ile776 | between Sar775 and Ile776 | 13.5 °C | (GPO)4GPQ-Sar-IAGQRGVVG-NLeu-GLO(GPO)4- NH2 [MS-9] | –
– | – | – | – | – | Ac-(GPO)4-GP-Lys(Mca)-G-Sar-AGQRGV-Lys(Dnp) G-NLeu-O(GPO)4-NH2 [Ac-pfTHP-1] | hydrolysis by MT1-MMP [1, 15]: 22%; cleavage sites of fluorogenic peptomer, MT1-MMP [1]: Gly781–Val782 and Arg780–Gly781 bonds; hydrolysis of fluorogenic peptomer by MMP-8 [2]: unable to hydrolyze; hydrolysis by MMP-8 [2, 16]: < 2%; hydrolysis by MMP-3 [10]: not able to hydrolyze; hydrolysis by MMP-13 [3, 15]: 65%; cleavage site of fluorogenic peptomer, MMP-13 [3]: between Gly778 and Gln779; hydrolysis of fluorogenic peptomer by MMP-1 [4]: unable to hydrolyze; hydrolysis by MMP-1 [4, 16]: < 1%
– | – | – | – | 4 °C | (GPO)4G-Sar-QGIAGQRGVVGLO(GPO)4-NH2 [MS-4] | –
between Sar775 and Ile776 | between Sar775 and Ile776 | between Sar775 and Ile776 | between Sar775 and Ile776 | 20 °C | (GPO)4GPQ-Sar-IAGQRGVVGLO(GPO)4-NH2 [MS-3] | –
Gly775–Ile776 bond | Gly775–Ile776 bond | Gly775–Ile776 bond | Gly775–Ile776 bond | – | (GPO)4GPQGIAGQRGVVG-NLeu-O(GPO)4-NH2 [MS-7] | difference in MMP-13 hydrolysis versus parent THP ([7]; 37 °C, RP-HPLC, peptomer better substrate than parent THP): 2 fold
– | – | – | – | – | (GPO)4-GPQG-NIle-AGQRGVVGLO(GPO)4-NH2 [MS-1] | inhibition of MMP-8 [11]: No inhibition; inhibition of MMP-1 [12]: No inhibition; inhibition of MT1-MMP [13]: No inhibition; inhibition of MMP-13 [14]: No inhibition

Substance | cleavage site, MT1-MMP [5] | cleavage site, MMP-8 [6] | cleavage site, MMP-13 [7] | cleavage site, MMP-1 [8] | Tm lower than that of parent THP by [9] | also measured
(GPO)4GPQGWAGQRGVVG-NLeu-O(GPO)4-NH2 [MS-10] | Gly775-Trp776 bond; also recorded: occurring at several bonds | Gly775-Trp776 bond | Gly775-Trp776 bond | – | – | –
